Laboratory results reported in ChEMBL document CHEMBL1132993, “Novel benzofuran and benzothiophene biphenyls as inhibitors of protein tyrosine phosphatase 1B with antihyperglycemic properties” (J Med Chem, 2000).

Key:
[1] = biological target: Dual specificity protein phosphatase 3 (Homo sapiens, UniProt P51452); assay: in vitro inhibitory activity against Dual specificity protein phosphatase 3
[2] = in vitro inhibitory activity against He-PTP
[3] = biological target: Receptor-type tyrosine-protein phosphatase F (Homo sapiens, UniProt P10586); assay: in vitro inhibitory activity against LAR
Sequence of Receptor-type tyrosine-protein phosphatase F (P10586 whole entry): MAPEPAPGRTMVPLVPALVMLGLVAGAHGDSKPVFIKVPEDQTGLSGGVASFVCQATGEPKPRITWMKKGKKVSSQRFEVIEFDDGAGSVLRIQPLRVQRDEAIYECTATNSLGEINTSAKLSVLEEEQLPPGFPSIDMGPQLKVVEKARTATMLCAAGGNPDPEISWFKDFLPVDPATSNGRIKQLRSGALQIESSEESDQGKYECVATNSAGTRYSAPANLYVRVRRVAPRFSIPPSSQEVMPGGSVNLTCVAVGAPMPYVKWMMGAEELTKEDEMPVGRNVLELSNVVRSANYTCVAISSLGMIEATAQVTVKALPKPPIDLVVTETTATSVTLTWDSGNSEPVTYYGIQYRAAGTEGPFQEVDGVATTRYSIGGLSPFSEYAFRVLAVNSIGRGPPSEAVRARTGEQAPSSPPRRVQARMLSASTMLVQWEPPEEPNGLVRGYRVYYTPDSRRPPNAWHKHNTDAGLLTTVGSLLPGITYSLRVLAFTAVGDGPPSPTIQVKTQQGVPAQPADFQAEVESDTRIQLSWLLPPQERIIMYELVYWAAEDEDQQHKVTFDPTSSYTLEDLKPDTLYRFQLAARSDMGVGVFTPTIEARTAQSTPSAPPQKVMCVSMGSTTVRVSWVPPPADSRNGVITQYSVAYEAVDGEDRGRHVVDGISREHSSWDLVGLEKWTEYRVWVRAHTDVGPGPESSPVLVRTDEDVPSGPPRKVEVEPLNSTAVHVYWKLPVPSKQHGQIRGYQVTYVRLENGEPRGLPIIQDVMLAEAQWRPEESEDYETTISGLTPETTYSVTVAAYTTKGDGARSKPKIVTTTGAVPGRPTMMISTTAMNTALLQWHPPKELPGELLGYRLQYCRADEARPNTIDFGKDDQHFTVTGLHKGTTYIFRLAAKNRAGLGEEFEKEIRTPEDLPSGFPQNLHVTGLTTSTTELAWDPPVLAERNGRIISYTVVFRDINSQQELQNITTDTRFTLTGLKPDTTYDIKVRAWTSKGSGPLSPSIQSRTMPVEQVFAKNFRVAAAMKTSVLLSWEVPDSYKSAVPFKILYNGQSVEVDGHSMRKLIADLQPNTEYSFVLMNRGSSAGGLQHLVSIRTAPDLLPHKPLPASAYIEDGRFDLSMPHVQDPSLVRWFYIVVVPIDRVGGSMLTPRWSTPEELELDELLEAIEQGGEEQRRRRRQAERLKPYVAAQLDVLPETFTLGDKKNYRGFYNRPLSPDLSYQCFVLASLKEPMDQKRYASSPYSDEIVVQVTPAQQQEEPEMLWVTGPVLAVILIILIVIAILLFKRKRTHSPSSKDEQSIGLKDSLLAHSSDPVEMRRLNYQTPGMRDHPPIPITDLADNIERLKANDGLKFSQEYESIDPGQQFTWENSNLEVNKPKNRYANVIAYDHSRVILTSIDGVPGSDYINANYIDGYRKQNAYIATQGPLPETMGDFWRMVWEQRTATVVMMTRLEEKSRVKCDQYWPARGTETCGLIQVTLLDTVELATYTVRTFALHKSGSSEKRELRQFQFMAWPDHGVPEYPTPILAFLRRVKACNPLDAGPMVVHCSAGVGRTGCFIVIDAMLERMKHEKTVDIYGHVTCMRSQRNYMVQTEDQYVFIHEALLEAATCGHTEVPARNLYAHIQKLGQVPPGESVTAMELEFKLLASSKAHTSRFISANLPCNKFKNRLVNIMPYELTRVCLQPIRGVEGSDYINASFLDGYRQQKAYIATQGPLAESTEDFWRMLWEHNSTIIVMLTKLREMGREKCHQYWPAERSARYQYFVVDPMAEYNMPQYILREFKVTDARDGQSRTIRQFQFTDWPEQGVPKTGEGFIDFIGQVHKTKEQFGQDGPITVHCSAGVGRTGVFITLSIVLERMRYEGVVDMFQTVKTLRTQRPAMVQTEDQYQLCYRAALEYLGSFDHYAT

Mus musculus [4] = assay: percentage decrease in plasma glucose in the ob/ob mouse model at 100 mg/kg/day administered per orally; format: functional; conditions: route oral
Outline: (§1)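 Genetically obese C57 B1/6J ob/ob diabetic mice, four to six per group, dosed orally once daily for 4 days. Plasma glucose is expressed as percent change relative to the vehicle-treated group, with p < 0.05 versus vehicle. Changes that are not significant are generally less than -15%. Ciglitazone served as the reference standard.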

[5] = in vitro inhibitory activity against PTP-a
Mus musculus [6] = assay: percentage decrease in plasma glucose in the ob/ob mouse model at 25 mg/kg/day administered per orally; format: functional; conditions: route oral; outline: as §1
Mus musculus [7] = assay: percentage decrease in plasma glucose in the ob/ob mouse model at 25 mg/Kg/day administered per orally; format: functional; outline: as §1
[8] = biological target: T1, Tyrosine-protein phosphatase non-receptor type 1 (Homo sapiens, UniProt P18031); assay: In vitro inhibitory activity against human recombinant protein tyrosine phosphatase 1b (PTP1B)
T1 sequence (P18031 whole entry): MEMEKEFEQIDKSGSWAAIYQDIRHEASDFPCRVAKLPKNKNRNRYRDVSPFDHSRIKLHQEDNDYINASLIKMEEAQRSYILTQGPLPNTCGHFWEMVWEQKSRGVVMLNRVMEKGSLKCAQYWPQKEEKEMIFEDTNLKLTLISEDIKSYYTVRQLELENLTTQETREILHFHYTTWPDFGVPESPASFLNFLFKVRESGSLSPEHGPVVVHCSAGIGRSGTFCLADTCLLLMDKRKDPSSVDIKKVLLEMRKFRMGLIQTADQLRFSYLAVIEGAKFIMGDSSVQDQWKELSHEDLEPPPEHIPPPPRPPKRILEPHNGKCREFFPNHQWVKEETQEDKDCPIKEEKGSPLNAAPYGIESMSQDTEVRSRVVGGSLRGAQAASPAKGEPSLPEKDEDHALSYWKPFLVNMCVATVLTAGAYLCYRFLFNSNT
Outline: (§2)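 Recombinant human PTP1B, diluted in pH 7.4 Tris-HCl/EDTA/β-mercaptoethanol buffer, preincubated 10 min at 37 °C with compound in HEPES pH 7.4. Reaction ran 30 min at 37 °C. Released phosphate was read by malachite green-ammonium molybdate at 650 nm, in quadruplicate. IC50 came from four-parameter logistic regression.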

[9] = biological target: T1, Tyrosine-protein phosphatase non-receptor type 1; assay: in vitro inhibitory activity against recombinant human Protein Tyrosine Phosphatase 1b
Outline: as §2, with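 “7.4. Substrate was the insulin receptor 1142-1153 dodecapeptide phosphorylated at Y1146/1150/1151, 50 µM final.” for “7.4.”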

[10] = biological target: T2, Tyrosine-protein phosphatase non-receptor type 1 (Homo sapiens) (UniProt P18031); conditions: 0.25 uM
T2 sequence (whole entry): T1 sequence (P18031 whole entry)

[11] = biological target: T2, Tyrosine-protein phosphatase non-receptor type 1 (Homo sapiens); assay: In vitro inhibitory activity against recombinant human Protein Tyrosine Phosphatase 1b at a concentration of 1 uM
Outline: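 Recombinant human PTP1B was preincubated 10 min at 37 °C with compound at 1 µM, then given 50 µM tri-phosphorylated insulin receptor dodecapeptide for 30 min at 37 °C. Liberated phosphate was measured by malachite green-molybdate absorbance at 650 nm, in quadruplicate. Values are inhibition expressed as percent of phosphatase control.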

Mus musculus [12] = assay: Percentage decrease in plasma glucose in the ob/ob mouse model at 100 mg/kg/day administered per orally; format: functional; conditions: route oral; outline: as §1
[13] = biological target: T2, Tyrosine-protein phosphatase non-receptor type 1 (Homo sapiens); conditions: 0.1 uM

Sequence of Dual specificity protein phosphatase 3 (P51452 whole entry): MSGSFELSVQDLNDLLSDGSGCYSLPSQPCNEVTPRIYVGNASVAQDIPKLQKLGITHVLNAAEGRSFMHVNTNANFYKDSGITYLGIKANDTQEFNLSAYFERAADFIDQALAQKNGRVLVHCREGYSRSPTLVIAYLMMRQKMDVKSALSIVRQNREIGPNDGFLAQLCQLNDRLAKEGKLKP

O=C(O)[C@H](Cc1ccccc1)Oc1ccc(-c2ccc(-c3c(Cc4ccccc4)oc4ccccc34)cc2)cc1
IC50 [1]: 15900 nM
IC50 [2]: 7100 nM
IC50 [3]: 3250 nM
Decrease (Mus musculus [4]): 40%
IC50 [5]: 33700 nM
Decrease (Mus musculus [6]): 27%

O=C(O)[C@@H](Cc1ccccc1)Oc1ccc(-c2ccc(-c3c(C(O)c4ccccc4)oc4ccccc34)cc2)cc1 (stereo partly drawn)
Decrease (Mus musculus [4]): -1%
Decrease (Mus musculus [7]): 21%
IC50 [8]: 110 nM

C[C@@H](Oc1ccc(-c2ccc(-c3c(Cc4ccccc4)oc4ccccc34)cc2)cc1)C(=O)O
Decrease (Mus musculus [4]): 39%
Decrease (Mus musculus [7]): -1%

CC(Cc1ccccc1)(Oc1ccc(-c2ccc(-c3c(Cc4ccccc4)oc4ccccc34)cc2)cc1)C(=O)O (stereo not drawn)
Decrease (Mus musculus [4]): 28%
Decrease (Mus musculus [7]): 30%

O=C(O)CCC(=O)Nc1cc(-c2ccc(-c3c(Cc4ccccc4)oc4ccccc34)cc2)ccc1O
IC50 [9]: 920 nM

O=C(O)[C@H](Cc1ccccc1)Oc1ccc(-c2ccc(-c3c(Cc4ccc(F)cc4)oc4ccccc34)cc2)cc1
Average inhibition [10]: -38

Oc1c(Br)cc(-c2ccc(-c3c(Cc4ccccc4)oc4ccccc34)cc2)cc1Br
Average inhibition [11]: -43

Cc1oc(-c2ccc(C(F)(F)F)cc2)nc1-c1ccc(-c2ccc(OCC(=O)O)cc2)cc1
Decrease (Mus musculus [12]): 40%
IC50 [8]: 800 nM

O=C(O)/C=C\C(=O)Nc1cc(-c2ccc(-c3c(Cc4ccccc4)oc4ccccc34)cc2)ccc1O
IC50 [9]: 460 nM

CCCc1cc(-c2ccc(-c3c(Cc4ccccc4)oc4ccccc34)cc2)ccc1O[C@@H](Cc1ccccc1)C(=O)O
Average inhibition [13]: -59

CCCCCCC(Oc1c(Br)cc(-c2ccc(-c3c(Cc4ccccc4)oc4ccccc34)cc2)cc1Br)C(=O)O (stereo not drawn)
Decrease (Mus musculus [7]): 27%
IC50 [8]: 23 nM

Oc1ccc(-c2ccc(-c3c(Cc4ccccc4)oc4ccccc34)cc2)cc1Br
Average inhibition [11]: -59

O=C(O)[C@@H](Cc1ccccc1)Oc1ccc(-c2ccc(-c3nc4cccnc4n3Cc3ccccc3)cc2)cc1
Average inhibition [11]: -19

COc1ccc(Cc2sc3ccccc3c2-c2ccc(-c3ccc(O[C@H](Cc4ccccc4)C(=O)O)cc3)cc2)cc1OC
Decrease (Mus musculus [7]): 24%
IC50 [8]: 120 nM

O=C(O)CCNc1cc(-c2ccc(-c3c(Cc4ccccc4)oc4ccccc34)cc2)ccc1OCCc1ccccc1
Decrease (Mus musculus [7]): 17%
IC50 [8]: 140 nM
